ChEMBL document CHEMBL2163220 (J Med Chem, 2012)
Changes are numbered by the printed parent chain. Calls of active or inactive are those of the source. No cut-off for these calls is given here.

How the values were obtained:
[1] = molecular target: T1, Androgen receptor (Homo sapiens) (UniProt P10275); experiment: Antagonist activity at androgen receptor in human LNCaP cells assessed as increase in Maspin promoter activity by luciferase reporter gene assay; type: functional, cell-based
T1 sequence (whole entry): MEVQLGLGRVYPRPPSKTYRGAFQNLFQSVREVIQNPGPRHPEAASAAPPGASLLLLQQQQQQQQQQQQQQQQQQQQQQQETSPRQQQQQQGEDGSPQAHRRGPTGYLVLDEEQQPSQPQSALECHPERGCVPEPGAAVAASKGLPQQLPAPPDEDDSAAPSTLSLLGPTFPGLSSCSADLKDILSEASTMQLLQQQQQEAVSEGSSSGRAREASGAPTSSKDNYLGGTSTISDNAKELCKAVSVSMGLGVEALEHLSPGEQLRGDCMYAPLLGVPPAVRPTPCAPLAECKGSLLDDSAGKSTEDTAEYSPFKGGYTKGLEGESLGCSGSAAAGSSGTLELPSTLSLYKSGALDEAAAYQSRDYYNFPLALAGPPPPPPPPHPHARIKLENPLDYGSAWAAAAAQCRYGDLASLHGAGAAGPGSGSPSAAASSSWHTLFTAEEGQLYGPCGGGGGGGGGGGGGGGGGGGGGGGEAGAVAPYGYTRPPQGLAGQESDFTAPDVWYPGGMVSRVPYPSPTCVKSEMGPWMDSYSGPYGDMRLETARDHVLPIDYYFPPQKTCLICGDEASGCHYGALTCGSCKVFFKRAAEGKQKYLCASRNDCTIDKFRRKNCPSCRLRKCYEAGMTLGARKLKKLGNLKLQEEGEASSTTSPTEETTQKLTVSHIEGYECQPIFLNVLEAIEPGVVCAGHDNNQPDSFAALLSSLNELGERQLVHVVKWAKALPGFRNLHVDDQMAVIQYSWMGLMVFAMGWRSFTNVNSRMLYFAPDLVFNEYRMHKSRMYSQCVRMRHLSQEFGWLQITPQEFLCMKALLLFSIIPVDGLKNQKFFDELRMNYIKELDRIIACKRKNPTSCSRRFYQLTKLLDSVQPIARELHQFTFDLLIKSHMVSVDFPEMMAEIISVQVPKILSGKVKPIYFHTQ
Method in brief: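 LNCaP cells carrying a maspin promoter-luciferase reporter were treated with compound and read by luciferase activity, in triplicate.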

[2] = tested on: PC-3; experiment: Antagonist activity at androgen receptor ARv7 mutant lacking ligand binding domain expressed in human PC3 cells assessed as reduction in DHT-induced receptor transactivation at 1 uM by luciferase reporter gene assay; type: cell-based
Method in brief: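 AR-v7 (lacks LBD), MMTV-Luc and pRL-TK (Renilla) plasmids transiently transfected into PC-3 cells; cells treated with DMSO vehicle, 0.1 nM DHT, or test compound at 1 μM; transactivation read as luciferase activity (relative luciferase units).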

[3] = tested on: T2, Androgen receptor (Homo sapiens), P10275 [H875Y]; experiment: Agonist activity at androgen receptor H874Y mutant expressed in human PC3 cells assessed as stimulation of receptor transactivation at 0.1 to 1 uM by luciferase reporter gene assay; type: functional, cell-based; details: PC-3
T2 sequence (whole entry): T1 sequence (whole entry) with H875Y
Method in brief: (§1)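 Full-length wild-type or mutant AR plasmid transiently transfected into PC-3 cells with MMTV-luc and Renilla luciferase reporters. Cells treated with DMSO vehicle or compound at 0.1 and 1 μM, alone or with 0.1 nM DHT. Luciferase read as relative luciferase units. Run in triplicate.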

[4] = tested on: PC-3; experiment: Antagonist activity at androgen receptor T887A mutant expressed in human PC3 cells assessed as reduction in DHT-induced receptor transactivation at 0.1 to 1 uM by luciferase reporter gene assay; type: functional, cell-based; method in brief: as §1
[5] = molecular target: T1, Androgen receptor (Homo sapiens); experiment: Antagonist activity at androgen receptor expressed in human PC3 cells assessed as reduction in DHT-induced receptor transactivation at 0.1 to 1 uM by luciferase reporter gene assay; type: functional, cell-based; details: PC-3; method in brief: as §1
[6] = tested on: LNCaP; experiment: Cytotoxicity against human LNCAP cells incubated for 72 hrs by MTT assay; type: functional, cell-based
Method in brief: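 MTT assay run across a panel of prostate cancer cell lines.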

[7] = tested on: LNCaP; experiment: Induction of apoptosis in human LNCAP cells assessed as PARP cleavage activation incubated for 24 hrs by Western blotting; type: functional, cell-based
Method in brief: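 LNCaP cells in complete medium were exposed to DMSO or compound at 1, 2.5 and 5 μM for 24 h. Western blot measured AR, maspin, caspase-3 activation and PARP cleavage, with β-actin as loading control.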

[8] = molecular target: T1, Androgen receptor (Homo sapiens); experiment: Antagonist activity at androgen receptor in human LNCaP cells assessed as increase in Maspin protein expression at 1 to 5 uM incubated for 24 hrs by Western blotting

With `Cc1coc2c1C(=O)C(=O)c1c-2ccc2c1CCCC2(C)C` [TANSHINONE IIA] the Activity [1] was “Dose-dependent effect”, the Activity [2] was “inactive” and the Activity [3] was “inactive”. The Activity [4] was “Active”, the Activity [5] was “Active” and the IC50 [6] was 500 nM. For the same molecule, the Activity [7] was “Dose-dependent effect” and the Activity [8] was “Active”.
